# Source: PubChem BioAssay (several laboratories)
# Runt-CBFb FRET: blocks binding of human RUNX1 Runt domain to CBFb; Q01196+Q13951; Cerulean-Runt/Venus-CBFb FRET ratio 530/480, 1 h; inhibition, % at 20 µM; 220,000 compounds, 0.46% hits; AID 1496;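 active = inhibition over about 50% at 20 µM in the single-dose screen, limit read from the data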;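 also: 0% = DMSO wells and 100% = excess unlabeled CBFb competitor control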
#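 Doses: 20 µM compound in 1% DMSO | Material: Cerulean-labeled Runt domain protein | Amount: Each fluorescent fusion protein 100 nM | Schedule: Two 1 h room-temperature incubations shielded from light | Measured by: FRET fluorescence | Evaluation: Loss of energy transfer signal | Controls: Unlabeled CBFb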
# RanGTP-Impb inh: inhibitors of RanGTP-importin-beta interaction, primary screen, biochemical, FRET, CFP-Ran, YFP-importin-beta, homogeneous. cell-free CFP-Ran/YFP-importin-beta FRET ratio. inhibition, % (test concentration not listed). 300,000 compounds, 1.1% hits;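 active = more than half of the replicate wells show a fall in the fluorescence ratio signal beyond about 16%, limit read from the data, passing the limit was not always enough; inconclusive = exactly half of the replicate wells pass the set limit; inactive = fewer than half of replicates pass the limit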;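 also: 0% = DMSO wells and 100% = Ran loaded with GDP instead of GTP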
# Hck Nef HTS: inhibitors of human Hck kinase activated by Nef. Recombinant Hck-YEEI plus Nef, Z-Lyte FRET kinase assay. 220,000 compounds, 0.68% hits. P08631. inhibition, % at 20 µM;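 active = Hck-Nef kinase inhibition above about 50%, limit read from the data; inactive = inhibition below that limit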;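 also: 0% = DMSO with Hck plus Nef and 100% = Hck alone without Nef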
# Target sequence (P08631 whole entry, looked up): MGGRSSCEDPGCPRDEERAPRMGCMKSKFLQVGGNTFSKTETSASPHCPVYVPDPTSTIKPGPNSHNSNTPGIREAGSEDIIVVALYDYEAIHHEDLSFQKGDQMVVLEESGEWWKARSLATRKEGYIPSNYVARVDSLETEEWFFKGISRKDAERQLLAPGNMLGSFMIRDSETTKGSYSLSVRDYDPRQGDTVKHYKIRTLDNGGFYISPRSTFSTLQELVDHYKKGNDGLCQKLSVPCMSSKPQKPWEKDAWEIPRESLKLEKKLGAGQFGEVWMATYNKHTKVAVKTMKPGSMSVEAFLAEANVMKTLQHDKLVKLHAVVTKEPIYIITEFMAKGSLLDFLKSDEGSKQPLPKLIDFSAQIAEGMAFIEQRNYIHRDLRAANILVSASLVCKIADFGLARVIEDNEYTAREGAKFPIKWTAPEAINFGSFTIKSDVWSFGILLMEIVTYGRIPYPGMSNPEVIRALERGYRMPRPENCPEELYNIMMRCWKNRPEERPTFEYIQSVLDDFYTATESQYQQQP
# Runt-SMMHC FRET: Runt domain-CBFb-SMMHC interaction inhibition; Q01196+Q13951; Cerulean-Runt/Venus-CBFb-SMMHC FRET ratio 530/480, 1 h; inhibition, % at 20 µM; 220,000 compounds, 0.74% hits;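 active = mean inhibition across duplicate retests at 20 µM reaching about 50%, limit read from the data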;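 also: 0% = DMSO wells and 100% = wells with excess untagged CBFb-SMMHC; inhibitors lower the FRET ratio by blocking Runt binding to CBFb-SMMHC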
# CaV13 FRET inh: Primary screen for inhibitors of IQ motif and Ca2+-dependent inactivation inhibitor domain binding in CACNA1D, Förster resonance energy transfer in living cells, …. 340,000 compounds, 0.098% hits. inhibition, % at 12.3 µM. AID 743397. HEK cells, CFP/YFP FRET ICDI-IQ, plate reader, 10 min; percent FRET-ratio fall versus neutral wells;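 active = mean replicate inhibition of at least 30% and at least 1% of replicates passing that level; inconclusive = only one of the two criteria is met; inactive = neither criterion is met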;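 also: 0% = median of the neutral control wells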
# Hck-Nef confirm: Hck-Nef kinase inhibition, confirmation. shares compounds with Hck Nef HTS. Recombinant Hck-YEEI:Nef, Z-Lyte FRET kinase assay. calls only at 10 µM. 1,300 compounds, 28% hits;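 active = average inhibition of at least 50%, with Z-scores no higher than 3 in both the phospho-tyrosine peptide and fluorescence counterscreens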
# Numbers without * were called inactive; i = inactive; ? = inconclusive; · = no result given; + = active, no number. Hits are enriched below; roughly 1.5% of the tested compounds scored in any of these assays.
SMILES,Runt-CBFb FRET,RanGTP-Impb inh,Hck Nef HTS,Runt-SMMHC FRET,CaV13 FRET inh,Hck-Nef confirm
Cc1ccc(N/N=C/c2c(C)c(C#N)c(=O)n(C)c2O)cc1C,-1.2,-4.1,77.2*,-7.9,-4.9,i
Nc1ccc(CN2CCCCCC2)cc1,1.4,-3.2,7.0,-4.1,-0.7,·
COc1ccc(CN(C(C)=O)c2cccc(C)c2C)cc1,-0.5,-0.9,-6.1,-1.7,·,·
COc1ccc(/C=C/c2nnc(NC(=O)c3ccco3)s2)cc1,2.3,8.9,53.0*,20.9,-2.6,i
CCc1sc(/C=C(/C#N)C(N)=S)cc1[N+](=O)[O-],21.0,·,63.2*,13.5,-0.9,i
COc1ccc(Cn2c(C3CCCCC3)nc3c(c(=O)c4ccccc4n3C)c2=O)cc1,0.9,-1.9,71.1*,-1.6,·,i
Cc1cc2c(s1)c1cnn(CC(=O)NCCc3ccccc3)c(=O)c1n2C,-1.4,-2.8,75.9*,3.4,-4.3,i
COc1ccc(C(=O)N2CCOC2CNC(=O)C(=O)NCc2ccc(C)cc2)cc1 (stereo unspecified),·,·,·,·,-13.8,·
O=c1[nH]ncc(N/N=C\c2cccs2)c1Cl,-0.9,·,58.7*,1.0,-4.9,+
CNC(=O)OCCSCCS(=O)(=O)c1ccc(Cl)cc1,1.0,-0.5,4.3,0.4,-3.7,·
CC1=N/C(=C/c2ccco2)C(=O)O1,12.5,-4.5,58.5*,4.4,2.6,i
Clc1ccc2scc(CN3CCCCC3)c2c1,-0.7,-3.4,4.0,-0.1,-3.8,·
Cc1ccc(OCc2cc(C(=O)N3CCC(c4ccccc4Cl)C3)no2)cc1C (stereo unspecified),·,2.6,·,·,-7.5,·
Cc1c(-n2c(O)c(C3=c4ccccc4=NC3=O)sc2=S)c(=O)n(-c2ccccc2)n1C,12.4,3.1,100.0*,0.5,-1.2,+
CC(C)Cn1c(N)c(C(=O)COC(=O)c2cc(-c3ccco3)nc3ccccc23)c(=O)n(C)c1=O,-1.8,1.8,4.8,-20.2,-4.4,·
O=C(C1CC(=O)N(c2ccccc2)C1)N1CCCCCC1 (stereo unspecified),·,-2.6,·,·,-6.3,·
COc1ccc(NC(=O)c2nc[nH]c2C(=O)N[C@@H](C)C(=O)OC(C)(C)C)cc1,1.0,-3.3,53.2*,5.0,-6.8,i
NCCCCCC(=O)N/N=C/c1coc2ccccc2c1=O,1.4,?,84.0*,-0.4,-4.7,+
COCCNC(=O)c1ccc2c(c1)nc(C)n2-c1cccc(Cl)c1,·,-2.8,·,·,-19.5,·
CC(=O)Nc1ncnc2c1c(-c1ccc(Cl)cc1)nn2C(C)(C)C,1.4,3.7,+,2.8,-18.0,+
Cc1cccc(-n2c(=O)c(C#N)cc3c(=O)n4ccccc4nc32)c1,19.5,127.6*,199.1*,59.0*,·,·
Cc1ccc(-n2c(SCC(=O)NCc3ccco3)nc3sc(C)c(C)c3c2=O)cc1,42.0,1.1,17.4,-2.9,-5.2,·
Nc1cc(C(=O)O)c(N)c2c1C(=O)c1ccccc1C2=O,-2.7,-10.6,62.0*,-12.0,·,i
O=C(O)c1ccc(N/N=C/c2ccc(OC(=O)c3cccc(Cl)c3)cc2)cc1,0.7,-3.4,56.1*,0.2,-16.4,+
Cc1nc2ccccc2nc(=O)c1NNc1ccccc1,0.1,2.6,101.0*,-3.0,1.1,+
Cc1ccc(OCCC(=O)OCC(=O)Nc2cc(C)cc(C)c2)cc1,·,-1.6,·,·,-6.2,·
C/C(N)=C(/C#N)C(=O)CSc1nc2ccccc2c(=O)n1Cc1ccc(C)cc1,·,1.4,55.4*,0.9,-4.5,i
NC(=S)n1[nH]c(-c2ccc([N+](=O)[O-])cc2)c(N=Nc2cccc(Cl)c2)c1=O,-8.6,-6.5,·,-7.6,-5.5,+
Cc1cc([N+](=O)[O-])nn1CC(=O)c1ccccc1,-1.0,1.5,16.7,2.0,-6.4,·
CCCCOc1ccc(-c2nnc(N)s2)cc1,-4.2,3.0,78.5*,1.9,-3.1,+
